Test results: ChEMBL document CHEMBL4041500, “Attenuation of Mycobacterium species through direct and macrophage mediated pathway by unsymmetrical diaryl urea” (Eur J Med Chem, 2017)
≈ marks a conversion by molar mass, not a printed value.

Columns and labels:
[1] = system: Mycolicibacterium smegmatis; test: Antimycobacterial activity against Mycobacterium smegmatis MC2 155 after 48 hrs by serial dilution method; assay type: functional; conditions: str. MC2 155, 48 h
Procedure, shortened: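 M. smegmatis grown in Middlebrook 7H9 with 10% albumin–dextrose complex and 0.03% Tween80 at 37 °C. Twofold serial dilutions of compound were combined with mid-log culture diluted to OD570 0.01, giving a final range of […] in 7H9 broth. Incubated in ambient air at 37 °C for 48 h. MIC taken as the lowest concentration preventing visible growth.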

[2] = system: Mycobacterium tuberculosis; test: Antimycobacterial activity against Mycobacterium tuberculosis H37Rv ATCC 27294 after 7 days by microplate alamar blue assay; assay type: functional; conditions: H37Rv ATCC 27294, 168 h
Procedure, shortened: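 MABA run in 7H12 medium in 96-well plates for 7 days at 37 °C. Alamar Blue and Tween 80 were then added for a further 24 h. Fluorescence was read at 530/590 nm. MIC was the lowest concentration giving a 90% fluorescence (or luminescence) reduction versus controls. Luciferase reporter strains or intracellular ATP were used for compounds with background fluorescence. Isoniazid and rifampin were run as controls.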

[3] = system: Mycobacterium tuberculosis; test: Antimycobacterial activity against Mycobacterium tuberculosis H37Rv ATCC 27294 at 50 ug/ml after 7 days by microplate alamar blue assay relative to control; assay type: functional; conditions: H37Rv ATCC 27294, 168 h
HepG2 = test: Cytotoxicity against human HepG2 cells assessed as reduction in cell viability after 72 hrs by MTT assay; assay type: cell-based; conditions: hepg2, 72 h
Procedure, shortened: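 HepG2 cells grown in Eagle's MEM with 10% FBS at 37 °C and 5% CO2. Cells were scraped, resuspended at ~1 × 10^6 cells/mL, plated and left 24 h, then exposed to compound at 400 to 0.2 µg/mL for 72 h. Viability read by MTT assay. IC50 (50% loss of viability) taken from a dose–response curve versus log10 concentration.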

Peritoneal macrophage = test: Cytotoxicity against Balb/c mouse peritoneal macrophages assessed as reduction in cell viability after 48 hrs by MTT assay; assay type: cell-based
Procedure, shortened: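 Murine peritoneal macrophages, 1 × 10^6 cells/well, exposed to compound at 0.1 to 250 µg/ml in RPMI-1640 with 10% FBS for 48h. MTT (5 mg/ml) added for 3 h at 37°C, formazan dissolved in 0.04M HCl in isopropanol for 15 min at room temperature, absorbance read at 570 nm. IC50 (50% loss of viability) taken from a dose–response curve of percentage activity versus log10 concentration.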

[4] = system: Mycobacterium tuberculosis; test: Antimycobacterial activity against Mycobacterium tuberculosis MC2 6030 after 2 to 3 weeks by agar plate method; assay type: functional
Procedure, shortened: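 Strain mc²6030 is a pantothenate auxotroph lacking RD1, grown at 37 °C in Sauton's medium plus 20 μg/ml pantothenic acid. Serial 10-fold dilutions of actively growing culture were plated on 7H10/OADC agar with 20 μg/ml pantothenic acid and increasing compound concentrations, from 10 mg/ml DMSO stocks. Plates were held 2–3 weeks at 37 °C. MIC was the concentration inhibiting 99% of growth; isoniazid served as control.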

| Compound | MIC [1] [mg/L] | MIC90 [2] [mg/L] | inhibition at 50 µg/mL [3] [%] | Activity (HepG2) [µg/mL] | Activity (Peritoneal macrophage) [µg/mL] | MIC99 [4] [mg/L] |
| --- | --- | --- | --- | --- | --- | --- |
| CC(C)=CCOc1cccc(NC(=O)Nc2ccc(F)cc2)c1 | 100 (≈ 318 µM) | > 50 | 68 | 102.8 | 87.1 |  |
| CC(C)=CCOc1cccc(NC(=O)Nc2cccc(Br)c2)c1 | 12.5 (≈ 33.3 µM) | 26.5 (≈ 70.6 µM) |  | 148.1 | 131.8 |  |
| CC(C)=CCOc1cccc(NC(=O)Nc2cccc(C)c2)c1 | 50 (≈ 161 µM) | 32.2 (≈ 104 µM) |  | 175.3 | 160.3 |  |
| CC(C)=CCOc1cccc(NC(=O)Nc2ccc([N+](=O)[O-])cc2)c1 | 100 (≈ 293 µM) | > 50 | 94 | 91.6 | 75.2 |  |
| CCCCOc1cccc(NC(=O)Nc2ccccc2)c1 | > 200 | > 50 | 57 | 124.1 | 121.7 | 50 to 100 (≈ 176 to 352 µM) |
| CC(C)=CCOc1cccc(NC(=O)Nc2ccc(C)cc2)c1 | 12.5 (≈ 40.3 µM) | 10.5 (≈ 33.8 µM) |  | 140.6 | 127.6 |  |
| CCCCOc1ccc(NC(=O)Nc2ccccc2)cc1 | > 200 | > 50 | 41 | 132.5 | 108.9 | > 100 |
| CC(C)=CCOc1cccc(NC(=O)Nc2ccccc2[N+](=O)[O-])c1 | > 200 | > 50 | 43 | 61.4 | 58.1 |  |
| C=CCOc1ccc(NC(=O)Nc2cccc([N+](=O)[O-])c2)cc1 | 100 (≈ 319 µM) | 45.5 (≈ 145 µM) |  | 111.4 | 87.5 | 10 to 100 (≈ 31.9 to 319 µM) |
| NNC(=O)c1ccncc1 [ISONIAZID] | 6.25 (≈ 45.6 µM) | 0.11 (≈ 0.802 µM) |  | > 200 | > 200 | 0.05 (≈ 0.365 µM) |
| CC(C)=CCOc1cccc(NC(=O)Nc2ccc(C(F)(F)F)cc2)c1 | 6.25 (≈ 17.2 µM) | > 50 | 69 | 142.2 | 115.3 |  |
| CC(C)=CCOc1cccc(NC(=O)Nc2ccccc2C(F)(F)F)c1 | 12.5 (≈ 34.3 µM) | > 50 | 45 | 71.4 | 69.4 |  |
| CC(C)=CCOc1ccc(NC(=O)Nc2cccc(C#N)c2)cc1 | 50 (≈ 156 µM) | > 500 | 82 | 186.4 | 169.1 | 5 (≈ 15.6 µM) |
| CC(C)CCOc1ccc(NC(=S)Nc2ccc(OCCC(C)C)cc2)cc1 [TIOCARLIDE] | 25 (≈ 62.4 µM) | 2.3 (≈ 5.74 µM) |  | 31.3 | 12.5 |  |
| CC(C)=CCOc1cccc(NC(=O)Nc2ccccc2)c1 | > 200 | > 50 | 79 | 168.2 | 141.8 | 30 (≈ 101 µM) |
| C=CCOc1cccc(NC(=O)Nc2cccc([N+](=O)[O-])c2)c1 | 50 (≈ 160 µM) | > 50 | 76 | 105.6 | 78.4 | 5 (≈ 16 µM) |
| CC(C)=CCOc1cccc(NC(=O)Nc2ccc(Br)cc2)c1 | 50 to 100 (≈ 133 to 266 µM) | > 50 | 86 | 135.6 | 140.2 |  |
| CC(C)=CCOc1ccc(NC(=O)Nc2ccccc2C)cc1 | 50 to 200 (≈ 161 to 644 µM) | > 50 | 61 to 75 |  | 81.3 | 50 to 100 (≈ 161 to 322 µM) |
| CCCCOc1cccc(NC(=O)Nc2cccc([N+](=O)[O-])c2)c1 | > 200 | > 50 | 79 | 97.3 | 74.3 | 50 (≈ 152 µM) |
| C=CCOc1cccc(NC(=O)Nc2ccccc2C)c1 | > 200 | > 50 | 68 | 102.4 | 90.3 | > 100 |
| C=CCOc1ccc(NC(=O)Nc2ccccc2)cc1 | > 200 | > 50 | 84 | 182.4 | 152.6 | > 100 |
| CC(C)=CCOc1ccc(NC(=O)Nc2cccc([N+](=O)[O-])c2)cc1 | > 200 | > 50 | 69 | 142.6 | 131.2 | > 100 |
| CCCCOc1ccc(NC(=O)Nc2cccc([N+](=O)[O-])c2)cc1 |  |  |  |  | 75.2 |  |
| CC(C)=CCOc1cccc(NC(=O)Nc2ccccc2F)c1 | 50 (≈ 159 µM) | > 50 | 45 | 82.4 | 68.2 |  |
| C=CCOc1ccc(NC(=O)Nc2ccccc2C)cc1 | 50 (≈ 177 µM) | 24.5 (≈ 86.8 µM) |  | 99.2 | 122.1 | 100 (≈ 354 µM) |
| CCCCOc1cccc(NC(=O)Nc2ccccc2C)c1 | > 200 | > 50 | 70 | 175.1 | 152.9 | > 100 |
| CC(C)=CCOc1cccc(NC(=O)Nc2ccc(Cl)cc2)c1 | 50 to 100 (≈ 151 to 302 µM) | > 50 | 75 | 122.3 | 115.3 |  |
| CC(C)=CCOc1cccc(NC(=O)Nc2ccccc2Br)c1 | 25 (≈ 66.6 µM) | 38.7 (≈ 103 µM) |  | 131.9 | 119.4 |  |
| CC(C)=CCOc1cccc(NC(=O)Nc2cccc(Cl)c2)c1 | 25 (≈ 75.6 µM) | 48.6 (≈ 147 µM) |  | 114.3 | 96.7 |  |
| CC(C)=CCOc1cccc(NC(=O)Nc2ccccc2Cl)c1 | 50 (≈ 151 µM) | > 50 | 64 | 128.2 | 105.6 |  |
